ChEMBL document CHEMBL1153847, “Synthesis and in vitro cytotoxic evaluation of novel 3,4,5-trimethoxyphenyl substituted beta-carboline derivatives” (Eur J Med Chem, 2009)

How the values were obtained:
Format in all cases: functional, cell-based
MCF7 = experiment: Cytotoxicity against human MCF7 cells by MTT assay
In short: (§1)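 Cells grown in RPMI-1640 with 10% (v/v) fetal calf serum, penicillin and streptomycin, at 37 °C in humidified 5% CO2. Compounds dissolved as DMSO stocks, with final DMSO in the medium at 2% (v/v) or lower. Run in 96-well microtitre cultures with MTT staining, following a published procedure with slight modification.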

Bel-7402 = experiment: Cytotoxicity against human Bel7402 cells by MTT assay; in short: as §1
HepG2 = experiment: Cytotoxicity against human HepG2 cells by MTT assay; in short: as §1
HeLa = experiment: Cytotoxicity against human HeLa cells by MTT assay; in short: as §1
BGC-823 = experiment: Cytotoxicity against human BGC823 cells by MTT assay; in short: as §1

Row | Structure (SMILES) | IC50 (MCF7) [µM] | IC50 (Bel-7402) [µM] | IC50 (HepG2) [µM] | IC50 (HeLa) [µM] | IC50 (BGC-823) [µM]
1 | COc1cc(-c2nc(C=O)cc3c4ccccc4n(CCCc4ccccc4)c23)cc(OC)c1OC | > 100 | > 100 | > 100 | > 100 | > 100
2 | CCCCn1c2ccccc2c2cc(C(=O)O)nc(-c3cc(OC)c(OC)c(OC)c3)c21 | > 100 | > 100 | > 100 | > 100 | 51.1
3 | CCn1c2ccccc2c2cc(C(=O)O)nc(-c3cc(OC)c(OC)c(OC)c3)c21 | > 100 | 61.4 | > 100 | > 100 | 66.5
4 | CCn1c2ccccc2c2ccnc(-c3cc(OC)c(OC)c(OC)c3)c21 | 72.7 | 43.9 | > 100 | 50.9 | 35.2
5 | COc1cc(-c2nccc3c4ccccc4n(C)c23)cc(OC)c1OC | 74.2 | 91.1 | 86.8 | 71.8 | 43.2
6 | CCOC(=O)c1cc2c3ccccc3n(CCCc3ccccc3)c2c(-c2cc(OC)c(OC)c(OC)c2)n1 | > 100 | > 100 | > 100 | > 100 | 95.4
7 | CCCCn1c2ccccc2c2cc(C=O)nc(-c3cc(OC)c(OC)c(OC)c3)c21 | > 100 | > 100 | > 100 | > 100 | > 100
8 | COc1cc(-c2nc(C(=O)O)cc3c4ccccc4n(C)c23)cc(OC)c1OC | > 100 | > 100 | > 100 | > 100 | 91.1
9 | CCCCn1c2ccccc2c2ccnc(-c3cc(OC)c(OC)c(OC)c3)c21 | 51.8 | 42.5 | 51.9 | 44.2 | 27.5
10 | COc1cc(-c2nccc3c2[nH]c2ccccc23)cc(OC)c1OC | 31.7 | 43.8 | 63.2 | 19.6 | 43.1
11 | COc1ccc2c(c1)[nH]c1c(C)nccc12 [HARMINE] | 72 | 54 | 46 | 60 | 68
12 | COc1cc(-c2nc(C=O)cc3c4ccccc4n(C)c23)cc(OC)c1OC | > 100 | > 100 | > 100 | > 100 | > 100
13 | COc1cc(-c2nc(CO)cc3c4ccccc4n(CCCc4ccccc4)c23)cc(OC)c1OC | > 100 | > 100 | > 100 | > 100 | > 100
14 | CCCCn1c2ccccc2c2cc(C(=O)OCC)nc(-c3cc(OC)c(OC)c(OC)c3)c21 | 43.6 | > 100 | > 100 | > 100 | 27.3
15 | CCOC(=O)c1cc2c([nH]c3ccccc32)c(-c2cc(OC)c(OC)c(OC)c2)n1 | 92.3 | > 100 | > 100 | > 100 | 96.6
16 | CCn1c2ccccc2c2cc(C(=O)NCCO)nc(-c3cc(OC)c(OC)c(OC)c3)c21 | 53.8 | > 100 | > 100 | > 100 | 74.7
17 | CCn1c2ccccc2c2cc(CO)nc(-c3cc(OC)c(OC)c(OC)c3)c21 | > 100 | > 100 | > 100 | > 100 | > 100
18 | CCOC(=O)c1cc2c3ccccc3n(C)c2c(-c2cc(OC)c(OC)c(OC)c2)n1 | > 100 | > 100 | > 100 | > 100 | 56.6
19 | CCn1c2ccccc2c2cc(C=O)nc(-c3cc(OC)c(OC)c(OC)c3)c21 | > 100 | > 100 | > 100 | > 100 | > 100
20 | CCCCn1c2ccccc2c2cc(C(=O)NCCO)nc(-c3cc(OC)c(OC)c(OC)c3)c21 | 31.6 | > 100 | 87.4 | > 100 | 37.2
21 | COc1cc(-c2nc(CO)cc3c4ccccc4n(C)c23)cc(OC)c1OC | > 100 | > 100 | > 100 | > 100 | > 100
22 | CCCCn1c2ccccc2c2cc(CO)nc(-c3cc(OC)c(OC)c(OC)c3)c21 | > 100 | > 100 | > 100 | > 100 | > 100
23 | CCOC(=O)c1cc2c3ccccc3n(CC)c2c(-c2cc(OC)c(OC)c(OC)c2)n1 | > 100 | > 100 | > 100 | > 100 | 53.2
24 | COc1cc(-c2nc(C(=O)NCCO)cc3c4ccccc4n(C)c23)cc(OC)c1OC | 95.5 | > 100 | > 100 | > 100 | 90.9
